Test results published in ChEMBL document CHEMBL5058577, “EUbOPEN Chemogenomics Library 2 (Multiplex)” (2022).

Test system: HEK-293T
Test: Multiplex assay against HEK293T
Assay type: toxicity, cell-based
Conditions: human
How it was run: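 Hoechst33342, BioTracker Green Microtubule Cytoskeleton Dye, MitoTracker Red and Annexin V Alexa Fluor 680 were added to live cells at seeding, and imaging on a CQ1 microscope at 37°C and 5% CO2 followed compound addition. Gating by CellPathfinder machine learning separated cells into Hoechst high-intensity objects or normal cells, then normal cells into healthy, pyknosed or fragmented nuclei, then pyknosed cells into mitotic or apoptotic. Per cents of healthy-nucleus cells are reported for the tubulin, mitochondrial-mass and membrane-permeability phenotypes.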

[1] = 12 h, 1 µM, compound concentration 1 uM, replicate 1
[2] = 12 h, 1 µM, compound concentration 1 uM, replicate 2
[3] = 12 h, 10 µM, compound concentration 10 uM, replicate 1
[4] = 12 h, 10 µM, compound concentration 10 uM, replicate 2
[5] = 24 h, 1 µM, compound concentration 1 uM, replicate 1
[6] = 24 h, 1 µM, compound concentration 1 uM, replicate 2
[7] = 24 h, 10 µM, compound concentration 10 uM, replicate 1
[8] = 24 h, 10 µM, compound concentration 10 uM, replicate 2
[9] = 48 h, 1 µM, compound concentration 1 uM, replicate 1
[10] = 48 h, 1 µM, compound concentration 1 uM, replicate 2
[11] = 48 h, 10 µM, compound concentration 10 uM, replicate 1
[12] = 48 h, 10 µM, compound concentration 10 uM, replicate 2

Cc1ccc(-c2ccc(F)cc2COc2ccc(CCC(=O)O)cc2)cc1
Population Apoptotic (%) [1]: 42%
Population Fragmented Nuclei (%) [1]: 6%
Population Healthy Nuclei (%) [1]: 82%
Population Hoechst High Intensity Objects (%) [1]: 9%
Population Mitochondria Different-Phenotype (%) [1]: 36%
Population Mitotic Cells (%) [1]: 57%
Population Normal (%) [1]: 90%
Population Tubulin-Different-Phenotype (%) [1]: 18%
Total Cell Count [1]: 465
Population Apoptotic (%) [2]: 33%
Population Healthy Nuclei (%) [2]: 77%
Population Mitochondria Different-Phenotype (%) [2]: 50%
Population Mitotic Cells (%) [2]: 66%
Population Pyknosed Nuclei (%) [2]: 15%
Total Cell Count [2]: 324
Population Apoptotic (%) [3]: 32%
Population Fragmented Nuclei (%) [3]: 10%
Population Healthy Nuclei (%) [3]: 79%
Population Hoechst High Intensity Objects (%) [3]: 7%
Population Mitochondria Different-Phenotype (%) [3]: 46%
Population Mitotic Cells (%) [3]: 67%
Population Normal (%) [3]: 92%
Population Pyknosed Nuclei (%) [3]: 10%
Population Tubulin-Different-Phenotype (%) [3]: 33%
Total Cell Count [3]: 329
Population Apoptotic (%) [4]: 42%
Population Fragmented Nuclei (%) [4]: 7%
Population Healthy Nuclei (%) [4]: 83%
Population Hoechst High Intensity Objects (%) [4]: 6%
Population Mitochondria Different-Phenotype (%) [4]: 58%
Population Mitotic Cells (%) [4]: 57%
Population Normal (%) [4]: 93%
Population Pyknosed Nuclei (%) [4]: 9%
Population Tubulin-Different-Phenotype (%) [4]: 15%
Total Cell Count [4]: 396
Population Apoptotic (%) [5]: 16%
Population Fragmented Nuclei (%) [5]: 10%
Population Healthy Nuclei (%) [5]: 82%
Population Hoechst High Intensity Objects (%) [5]: 3%
Population Mitochondria Different-Phenotype (%) [5]: 16%
Population Mitotic Cells (%) [5]: 84%
Population Normal (%) [5]: 96%
Population Pyknosed Nuclei (%) [5]: 7%
Population Tubulin-Different-Phenotype (%) [5]: 10%
Total Cell Count [5]: 688
Population Apoptotic (%) [6]: 52%
Population Fragmented Nuclei (%) [6]: 9%
Population Healthy Nuclei (%) [6]: 80%
Population Hoechst High Intensity Objects (%) [6]: 7%
Population Mitochondria Different-Phenotype (%) [6]: 33%
Population Mitotic Cells (%) [6]: 47%
Population Normal (%) [6]: 92%
Population Pyknosed Nuclei (%) [6]: 9%
Population Tubulin-Different-Phenotype (%) [6]: 13%
Total Cell Count [6]: 445
Population Apoptotic (%) [7]: 36%
Population Fragmented Nuclei (%) [7]: 11%
Population Healthy Nuclei (%) [7]: 76%
Population Hoechst High Intensity Objects (%) [7]: 5%
Population Mitochondria Different-Phenotype (%) [7]: 30%
Population Mitotic Cells (%) [7]: 63%
Population Normal (%) [7]: 94%
Population Tubulin-Different-Phenotype (%) [7]: 18%
Total Cell Count [7]: 397
Population Apoptotic (%) [8]: 51%
Population Fragmented Nuclei (%) [8]: 6%
Population Healthy Nuclei (%) [8]: 87%
Population Hoechst High Intensity Objects (%) [8]: 3%
Population Mitochondria Different-Phenotype (%) [8]: 37%
Population Mitotic Cells (%) [8]: 48%
Population Normal (%) [8]: 96%
Population Pyknosed Nuclei (%) [8]: 6%
Population Tubulin-Different-Phenotype (%) [8]: 13%
Total Cell Count [8]: 461
Population Apoptotic (%) [9]: 17%
Population Fragmented Nuclei (%) [9]: 15%
Population Healthy Nuclei (%) [9]: 79%
Population Hoechst High Intensity Objects (%) [9]: 1%
Population Mitochondria Different-Phenotype (%) [9]: 7%
Population Mitotic Cells (%) [9]: 82%
Population Normal (%) [9]: 98%
Population Pyknosed Nuclei (%) [9]: 5%
Population Tubulin-Different-Phenotype (%) [9]: 8%
Total Cell Count [9]: 1149
Population Apoptotic (%) [10]: 36%
Population Fragmented Nuclei (%) [10]: 14%
Population Healthy Nuclei (%) [10]: 77%
Population Mitochondria Different-Phenotype (%) [10]: 18%
Population Mitotic Cells (%) [10]: 63%
Population Normal (%) [10]: 97%
Population Pyknosed Nuclei (%) [10]: 8%
Population Tubulin-Different-Phenotype (%) [10]: 9%
Total Cell Count [10]: 631
Population Apoptotic (%) [11]: 24%
Population Fragmented Nuclei (%) [11]: 12%
Population Healthy Nuclei (%) [11]: 78%
Population Mitochondria Different-Phenotype (%) [11]: 17%
Population Mitotic Cells (%) [11]: 75%
Population Normal (%) [11]: 97%
Population Pyknosed Nuclei (%) [11]: 8%
Population Tubulin-Different-Phenotype (%) [11]: 9%
Total Cell Count [11]: 713
Population Apoptotic (%) [12]: 31%
Population Fragmented Nuclei (%) [12]: 15%
Population Healthy Nuclei (%) [12]: 79%
Population Hoechst High Intensity Objects (%) [12]: 4%
Population Mitochondria Different-Phenotype (%) [12]: 16%
Population Mitotic Cells (%) [12]: 68%
Population Normal (%) [12]: 95%
Population Pyknosed Nuclei (%) [12]: 5%
Population Tubulin-Different-Phenotype (%) [12]: 8%
Total Cell Count [12]: 702
